Assay results reported in ChEMBL document CHEMBL1157100, “The alkyl-connected 2-amino-6-vinylpurine (AVP) crosslinking agent for improved selectivity to the cytosine base in RNA” (Bioorg Med Chem, 2010).
Activity calls are given as the source filed them. The calls are words filed in the database; no cut-off is given here.

Columns and labels:
Type in all cases: nucleic-acid assay
Nucleic Acid [1] = experiment: Binding affinity to FAM-tagged r-(GAAAYAAGAGGAAAGA)-RNA assessed as crosslinking at 10 uM by alkylation method
Method in brief: (§1)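 Reactive ODN at 10 µM with 1 µM FAM-labeled target DNA or RNA in 100 mM NaCl, 50 mM MES pH 5 plus RNase OUT, mixed at 0 °C and then incubated at 37 °C. Reactions were stopped at set times with formamide/EDTA/bromophenol blue buffer. Products were resolved on 15% denaturing polyacrylamide gel with 7 M urea, and FAM band intensities were quantified to give crosslinking yield.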

Nucleic Acid [2] = experiment: Binding affinity to FAM-tagged r-(GAAAYAAGAGGAAAGA)-RNA assessed as crosslinking by PAGE; method in brief: as §1
Nucleic Acid [3] = experiment: Binding affinity to FAM-tagged d-(GAAAYAAGAGGAAAGA)-DNA assessed as crosslinking at 10 uM by alkylation method; method in brief: as §1
Nucleic Acid [4] = experiment: Binding affinity to FAM-tagged 27 mer RNA hairpin loop assessed as crosslinking at 10 uM by PAGE; method in brief: as §1

| SMILES | Activity (Nucleic Acid [1]) | Activity (Nucleic Acid [2]) | Activity (Nucleic Acid [3]) | Activity (Nucleic Acid [4]) |
| --- | --- | --- | --- | --- |
| CSCCc1nc(N)nc2c1ncn2CC[C@H]1C[C@H](OP(=O)(O)OC[C@H]2O[C@@H](n3cc(C)c(=O)[nH]c3=O)C[C@@H]2OP(=O)(O)OC[C@H]2O[C@@H](n3cc(C)c(=O)[nH]c3=O)C[C@@H]2OP(=O)(O)OC[C@H]2O[C@@H](n3ccc(N)nc3=O)[C@H](O)[C@@H]2OP(=O)(O)OC[C@H]2O[C@@H](n3cc(C)c(=O)[nH]c3=O)C[C@@H]2OP(=O)(O)OC[C@H]2O[C@@H](n3ccc(N)nc3=O)[C@H](O)[C@@H]2OP(=O)(O)OC[C@H]2O[C@@H](n3ccc(N)nc3=O)[C@H](O)[C@@H]2OP(=O)(O)OC[C@H]2O[C@@H](n3cc(C)c(=O)[nH]c3=O)C[C@@H]2OP(=O)(O)OC[C@H]2O[C@@H](n3cc(C)c(=O)[nH]c3=O)C[C@@H]2OP(=O)(O)OC[C@H]2O[C@@H](n3cc(C)c(=O)[nH]c3=O)C[C@@H]2OP(=O)(O)OC[C@H]2O[C@@H](n3ccc(N)nc3=O)[C@H](O)[C@@H]2OP(=O)(O)OC[C@H]2O[C@@H](n3cc(C)c(=O)[nH]c3=O)C[C@@H]2OP(=O)(O)O)[C@@H](COP(=O)(O)O[C@H]2C[C@H](n3cc(C)c(=O)[nH]c3=O)O[C@@H]2COP(=O)(O)O[C@H]2C[C@H](n3cc(C)c(=O)[nH]c3=O)O[C@@H]2COP(=O)(O)O[C@H]2C[C@H](n3cc(C)c(=O)[nH]c3=O)O[C@@H]2COP(=O)(O)O[C@H]2[C@@H](O)[C@H](n3ccc(N)nc3=O)O[C@@H]2CO)O1 | Active | Active | Active |  |
| CSCCc1nc(N)nc2c1ncn2[C@H]1C[C@H](OP(=O)(O)OC[C@H]2O[C@@H](n3cc(C)c(=O)[nH]c3=O)C[C@@H]2OP(=O)(O)OC[C@H]2O[C@@H](n3cnc4c(N)ncnc43)[C@H](O)[C@@H]2OP(=O)(O)OC[C@H]2O[C@@H](n3cc(C)c(=O)[nH]c3=O)C[C@@H]2OP(CCC#N)N(C(C)C)C(C)C)[C@@H](COP(=O)(O)O[C@H]2C[C@H](n3cc(C)c(=O)[nH]c3=O)O[C@@H]2COP(=O)(O)O[C@H]2C[C@H](n3cc(C)c(=O)[nH]c3=O)O[C@@H]2COP(=O)(O)O[C@H]2[C@@H](O)[C@H](n3cnc4c(N)ncnc43)O[C@@H]2COP(=O)(O)O[C@H]2[C@@H](O)[C@H](n3cnc4c(N)ncnc43)O[C@@H]2COP(=O)(O)O[C@H]2[C@@H](O)[C@H](n3cnc4c(N)ncnc43)O[C@@H]2COP(=O)(O)O[C@H]2[C@@H](O)[C@H](n3ccc(N)nc3=O)O[C@@H]2COP(=O)(O)O[C@H]2C[C@H](n3cc(C)c(=O)[nH]c3=O)O[C@@H]2COP(=O)(O)O[C@H]2[C@@H](O)[C@H](n3cnc4c(N)ncnc43)O[C@@H]2COP(=O)(O)O[C@H]2[C@@H](O)[C@H](n3cnc4c(=O)[nH]c(N)nc43)O[C@@H]2COP(=O)(O)O[C@H]2C[C@H](n3cc(C)c(=O)[nH]c3=O)O[C@@H]2COP(=O)(O)O[C@H]2[C@@H](O)[C@H](n3ccc(N)nc3=O)O[C@@H]2COP(=O)(O)O[C@H]2[C@@H](O)[C@H](n3cnc4c(N)ncnc43)O[C@@H]2COP(=O)(O)O[C@H]2C[C@H](n3cc(C)c(=O)[nH]c3=O)O[C@@H]2COP(=O)(O)O[C@H]2[C@@H](O)[C@H](n3cnc4c(N)ncnc43)O[C@@H]2COP(=O)(O)O[C@H]2C[C@H](n3cc(C)c(=O)[nH]c3=O)O[C@@H]2CO)O1 (some centres undefined) |  |  |  | inactive |
